Screening data as filed in PubChem BioAssay.
NR2E3 ag-1: inhibitors of NR2E3-RetCOR corepressor binding, primary screen, NR2E3 agonist project, biochemical, TR-FRET, GST-NR2E3, biotin-RetCOR; 1536-well; inhibition of corepressor binding, % at 4.78 µM; hit rate 0.12% among 320,000; AID 2300, 2010;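 active = percent inhibition above the cutoff of mean plus 3 SD of all tested compounds, set per screening campaign, cut at about 20% in these data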;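 also: 0% = DMSO wells and 100% = biotin wells as full block of FRET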
Target sequence (Q9Y5X4 whole entry, looked up): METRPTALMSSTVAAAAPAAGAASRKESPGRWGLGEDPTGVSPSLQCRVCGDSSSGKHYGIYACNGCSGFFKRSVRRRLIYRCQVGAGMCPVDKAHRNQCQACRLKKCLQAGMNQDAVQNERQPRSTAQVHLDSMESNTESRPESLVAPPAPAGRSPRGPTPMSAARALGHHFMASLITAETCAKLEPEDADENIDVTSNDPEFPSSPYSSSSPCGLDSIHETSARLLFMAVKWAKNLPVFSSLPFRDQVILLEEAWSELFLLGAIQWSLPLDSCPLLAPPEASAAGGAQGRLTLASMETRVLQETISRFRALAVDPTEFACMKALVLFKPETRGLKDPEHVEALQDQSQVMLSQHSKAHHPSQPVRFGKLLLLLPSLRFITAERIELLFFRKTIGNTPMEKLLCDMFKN
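Material: NR2E3–RetCOR corepressor complex / Incubation: Compound–protein incubation for 5 h at 4 °C / Dosing: compound at 4.8 µM, single dose / Detection: time-resolved FRET / Benchmarks: high control biotin, low control 0.6% DMSO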
PG9 binder: binders of HIV-1 gp120 antibody PG9, primary screen, biochemical, TR-FRET. inhibition, % at 6.7 µM. AID 624416, 2012. TR-FRET gp120-PG9 antibody binding. HIV-1 gp120 / PG9 antibody interaction. hit rate 0.43% among 360,000; in the data active = inhibition above about 8.5%
NR2E3 ag-2: NR2E3 agonists in two-hybrid cells, primary screen, cell-based, luminescence, CHO-S, Gal4-NCOR/VP16-NR2E3; Photoreceptor-specific nuclear receptor (Homo sapiens), Q9Y5X4; luciferase; inhibition of corepressor binding, % at 3.98 µM; hit rate 0.35% among 360,000; AID 602229, 2012;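 active = inhibition above the mean of all tested compounds plus 3 SD, cut at about 70% in these data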;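 also: 0% = DMSO with NR2E3 transfected cells and 100% = cells lacking NR2E3 construct; higher means lower luciferase signal from less NR2E3 corepressor binding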
NR1D1 modulator: modulators of Rev-erb alpha DNA binding, primary screen, biochemical, FITC-DNA, fluorescence polarization, uHTS; Nuclear receptor subfamily 1 group D member 1 (Homo sapiens), P20393; Rev-erbα–FITC-DNA binding, 90 min; activity, % at 10 µM; hit rate 0.79% among 370,000; AID 1259318, 2017;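 active = activity above about 14%, limit read from the data; passing the limit was not always enough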;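 also: 0% = DMSO wells with 35 nM protein and 100% = DMSO wells with 750 nM protein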
PG9 bind confirm: binders of anti-gp120 antibody PG9, confirmation, biochemical, TR-FRET. inhibition, % at 6.7 µM. AID 651571, 2012. hit rate 90% among 1,500. shares compounds with PG9 binder. TR-FRET PG9 antibody binding; in the data active = inhibition above about 9%
PGV04 Ab binding: binders of control antibody PGV04, counter-screen for PG9 antibody binder project, biochemical, TR-FRET, distinct HIV envelope site. shares compounds with PG9 binder. TR-FRET PGV04 antibody-gp120 binding. inhibition, % at 6.7 µM. hit rate 95% among 1,500. AID 651604, 2012; in the data active = inhibition above about 9.5%
PG9 binder DR: small-molecule binders of antibody PG9, dose response, biochemical, TR-FRET, HIV-1 gp120 antibody | shares compounds with PG9 binder | TR-FRET PG9 antibody-gp120 binding inhibition | IC50, µM | 95 tested, under 10 active; in the data active = IC50 below about 10 µM
PGV04 DR counter: binders of control antibody PGV04, dose response, counter-screen for PG9 antibody binder project, biochemical, TR-FRET, distinct HIV envelope site. shares compounds with PG9 binder. TR-FRET binding to control antibody PGV04. IC50, µM. hit rate 20% among 95. AID 651937, 2012
PG126 binding DR: binders of control antibody PG126, dose response, counter-screen for PG9 antibody binder project, biochemical, TR-FRET, distinct HIV envelope site; TR-FRET binding to antibody PG126, counterscreen; AID 651939, 2012; shares compounds with PG9 binder; IC50, µM; hit rate 20% among 95
An asterisk follows results filed as active; i = inactive; . = no result given. A selection: hits, their analogues and other compounds. The true share with any hit is near 1.5%. Rule as the data show it, unless noted: active = IC50 below about 9 µM; inactive = the rest.

SMILES	NR2E3 ag-1	PG9 binder	NR2E3 ag-2	NR1D1 modulator	PG9 bind confirm	PGV04 Ab binding	others
Cc1ccc(NC(=O)Cn2cc(S(=O)(=O)c3ccc(F)cc3)c(=O)c3cc(F)ccc32)cc1	2.8	23.7*	14.7	9.6	37.8*	43.8*
CCN(CCCNC(=O)CCn1c(=S)[nH]c2cc3c(cc2c1=O)OCO3)c1cccc(C)c1	2.8	10.1*	13.2	-0.9	11.6*	14.2*
CCOC(=O)c1c(C)[nH]sc1=S	.	16.5*	-24.7	4.6	9.3*	8.4	PG9 binder DR=>67;PGV04 DR counter=i;PG126 binding DR=i
COc1cccc(CC(=O)OCC(=O)NNC(=O)c2ccc([N+](=O)[O-])cc2)c1	-0.7	0.8	-34.1	-8.4	.	.
CCOC(=O)c1sc(N)c(C(=O)OC)c1C	2.1	1.9	-21.9	-0.6	.	.
C=CCNC(=O)C1CC1(c1cccc(C)c1)c1cccc(C)c1 (stereo not given)	3.0	-0.6	-18.8	-3.7	.	.
Cn1ccc2c(N3c4ccccc4CCc4ccccc43)cc3c(c21)C1CCC3O1 (stereo not given)	.	18.7*	-18.1	-8.0	4.8	6.6
CCCNC(=O)C1Cc2cc(S(=O)(=O)N3CCCC3)ccc2N1C(C)=O (stereo not given)	0.1	-0.3	0.3	-2.9	.	.
COC(=O)[C@]12C[C@H](CC(=O)NCCCN3CCCC3=O)C(=O)N(CCc3ccc(OC)c(OC)c3)C1=C[C@H](C1CCCC1)O[C@@H]2C	.	.	.	10.1	.	.
Cn1c(/C=C/c2ccc(Br)cc2)nc2ccccc2c1=O	0.5	45.5*	-67.2	14.3	14.9*	28.8*
CCc1oc2ccccc2c1C(=O)c1cc(I)c(O)c(I)c1	.	.	.	2.0	.	.
CCOC(=O)c1sc(=NC(=O)c2ccc(C)c(C)c2)n(C)c1C	3.0	-0.5	-73.8	8.0	.	.
O=c1[nH]c(SCc2nc3ccccc3n2Cc2ccccc2)nc2ccccc12	-0.4	12.9*	-4.5	3.2	23.7*	30.0*
O=C(COc1ccccc1)Nc1ccc(-c2nnc(-c3ccco3)o2)cc1	-1.9	70.2*	-40.5	6.3	54.5*	72.2*
COC(=O)[C@H](CC(C)C)N(CCCc1cn(CC2CCCCC2)nn1)S(=O)(=O)c1ccccc1Br	.	.	.	1.4	.	.
CN(c1ccc(C(=O)COC(=O)C2CC2)cc1)S(C)(=O)=O	.	13.7*	-37.3	3.7	18.1*	20.2*
O=c1c2[nH]c3ccccc3c2ncn1CCC1=CCCCC1	-2.2	-1.0	-38.4	-6.0	.	.
CC1=C(C(=O)N2CCCC(C(=O)c3cccc(C(F)(F)F)c3)C2)OCCO1 (stereo not given)	0.6	1.1	-20.8	-2.4	.	.
COc1ccc(C(=O)Nc2ccc(Cl)cc2C(=O)NCc2ccco2)cc1	1.0	11.4*	-23.6	16.6	-2.5	16.8*
CCOC(=O)c1sc(=S)[nH]c1C	.	18.7*	-7.3	0.9	11.0*	8.6	PG9 binder DR=i;PGV04 DR counter=i;PG126 binding DR=i
Cc1ccc(C(=O)N2CCC(C(=O)c3ccc(F)cc3)CC2)cc1	.	-0.9	5.0	0.1	.	.
Cc1cc(OC(=O)c2cc(Cl)ccc2Cl)c([N+](=O)[O-])c(=O)[nH]1	-0.9	30.3*	-13.3	3.7	7.5	11.2*
Cc1ccc(S(=O)(=O)c2cn(CC(=O)Nc3ccccc3)c3ccc(F)cc3c2=O)cc1	-3.4	14.0*	-46.1	-7.7	16.6*	25.0*
COC(=O)c1cc(-c2ccc(Br)cc2)c2c(=O)[nH]c(=O)n(C)c2n1	2.7	20.0*	6.6	8.6	29.3*	16.4*	PG9 binder DR=>67;PGV04 DR counter=i;PG126 binding DR=i
